# Source: PubChem
# Only some compounds are listed: those with a hit (about 8.9% of all), similar ones and a draw of the others.
# b-catenin transl: alters nuclear translocation of beta-catenin in HeLa cells; immunofluorescence imaging; nuclear translocation activity, % at 5 µM; 190,000 compounds, 0.3% hits; AID 1665;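 active means nuclear translocation activity above 50% at 5 µM, with a well cell count of 50 or more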;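 further: per-cell ratio of nuclear to cytoplasmic median beta-catenin stain intensity; plate controls were DMSO negative control for no effect and GSK-3 inhibitor IX positive control for full effect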
#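 Test system: human HeLa cell line; Doses: 5 µM primary, 0.02–20 µM confirmation; Incubation: 24 h compound exposure, 37°C; Detection: beta-catenin immunofluorescence imaging with DAPI; Read-out: beta-catenin nuclear/cytoplasmic ratio, % activation.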
# HSV replic up: HSV replication enhancement | HSV replication augmentation in cells, fold increase | maximum fold increase | 220,000 compounds, 0.005% hits; in the data active means maximum fold increase above about 1.5; tested in PC3 cells
# Dynein cargo inh: blocks dynein driven cargo transport along microtubules | AID 1381 | z-score, hits read low | 220,000 compounds, 0.47% hits | 3617.4 mouse cells, GR-EGFP nuclear translocation imaging; test concentration mostly 20 µM; stimulated with dexamethasone, 1 µM; stronger effect = lower value;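 active means plate z-score of nuclear minus cytoplasmic receptor signal below a set negative limit, without overly bright fluorescence or cell loss, cut at about -3.5 in these data, passing the limit was not always enough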;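 further: z-score of nuclear minus cytoplasmic ring GR-EGFP intensity difference per well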
#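 Buffer or medium: tetracycline-free induction medium containing charcoal-stripped FBS / Reagent: dexamethasone agonist, 1.0 µM final, for 30 min / Technique: automated 10x imaging of fixed Hoechst-stained cells / Times: induction 48 h, compound 1 h, agonist 30 min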
# Lmaj promast: inhibitors of Leishmania major promastigote growth; Leishmania major promastigotes, resazurin fluorescence viability; 200,000 compounds, 9% hits; inhibition, % at 10 µM; in the data active means inhibition above about 50%;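 further: promastigotes grown with compound for 44 hours at 28 °C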
# MT stabilizer: microtubule stabilization, imaging screen. HeLa tubulin immunostaining HCS, 24 h; share of cells brighter than vehicle mean+2SD. % tubulin-high responders, % at 10 µM. 200,000 compounds, 0.83% hits. AID 2205;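 active means plate Z-score above 3 for both tubulin-high and condensed-nucleus cell shares, with cell loss under 80%, at 10 µM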;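 further: anti alpha tubulin signal scored within the nucleus-defined area of each cell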
# Active calls of the source: *; i = inactive; . = not tested or not shown.
SMILES,b-catenin transl,HSV replic up,Dynein cargo inh,Lmaj promast,MT stabilizer
Cc1oc(-c2ccc(Cl)cc2)nc1CN1CCCC(C(=O)NCCCN2CCOCC2)C1 (stereo unspecified),-1.7,.,1.06,75.6*,5.1
Cn1c(N)c(C(=O)COC(=O)CSc2cccc3cccc(Cl)c23)c(=O)n(C)c1=O,2.5,i,0.645,-4.2,2.0
Cc1ccc(C(=O)N/C(=C\c2ccc(-c3cccc([N+](=O)[O-])c3)o2)C(=O)NC(C)(C)C)cc1,-2.4,i,-0.221,11.0,3.7
Cc1ccc2ncnc(Nc3ccc(C)c(C)c3)c2c1,.,i,-0.587,72.8*,1.0
COc1ccc(/C=C2\CCc3ccccc3C2=O)cc1CN1CCOCC1,0.2,i,-0.717,.,.
Cc1cccc(NC(=S)NNC(=O)c2ccc(O)cc2O)c1C,-4.8,i,-0.344,71.3*,1.4
CN1CCN(S(=O)(=O)c2cccc([N+](=O)[O-])c2)CC1,.,i,-0.426,-4.3,2.2
COCCOC(=O)c1[nH]c2c(c1C)C(=O)CC(c1ccco1)C2 (stereo unspecified),66.3*,i,1.16,31.9,9.8
Cc1cc(C)c2[nH]c(=O)c(CN(Cc3ccco3)C(=S)NCC3CCCO3)cc2c1 (stereo unspecified),-1.2,i,-0.307,87.9*,3.2
COc1ccc(N2C(=O)CC(Sc3n[nH]c(-c4cccc(C)c4)n3)C2=O)cc1 (stereo unspecified),0.1,i,1.95,.,.
Cc1c(Br)cc(C(=O)OC2CCN(C)CC2)c(C)c1C,2.3,i,2.09,86.3*,3.2
Cc1ccccc1Oc1cc(-n2ncc(Cl)c(Cl)c2=O)ncn1,-0.7,i,-3.03,100.5*,3.6
Cc1onc(-c2ccccc2)c1C(=O)NCCc1c[nH]c2ccccc12,0.6,i,0.346,10.6,4.1
O=C(CCCN1C(=O)c2ccccc2C1=O)NCC1CCCO1 (stereo unspecified),-3.4,i,0.299,-6.9,5.0
O=C(NCC1(N2CCOCC2)CCCCC1)c1cccc(S(=O)(=O)N2CCc3ccccc3C2)c1,-0.1,i,1.29,63.7*,5.8
C=CCNCCOCCOc1ccccc1-c1ccccc1,-2.8,i,-0.13,95.3*,1.8
COc1ccc(-c2cc(C(F)(F)F)nc(NC3CCCC3)n2)cc1OC,2.0,i,0.0525,15.6,3.8
Cc1ccc(-n2nnnc2SCC(=O)Nc2cccnc2Cl)cc1,-1.4,i,-0.0563,-9.3,5.9
CCc1ccc(NC(=O)C(C)OC(=O)c2ccc(NS(=O)(=O)c3ccc(C)c([N+](=O)[O-])c3)cc2)cc1 (stereo unspecified),-0.2,i,-0.83,64.4*,3.9
CCc1nn(-c2cc(Oc3ccccc3)nc(-c3ccccc3)n2)c(N)c1C#N,0.1,i,-0.405,-1.6,3.2
O=C(C1COc2ccccc2O1)N1CCN(Cc2ccc3c(c2)OCO3)CC1 (stereo unspecified),1.0,i,-0.162,89.2*,4.9
COCCc1nnc(NC(=O)Cc2ccccc2)s1,-7.9,i,0.0816,-7.0,4.0
CCn1c(SCC(=O)N2CCN(c3ccccc3)CC2)nnc1-c1c[nH]c2ccccc12,-2.8,i,0.311,57.5*,3.6
CC(C)c1ccc(COc2ccc(C(=O)N3CCOCC3)cc2)cc1,2.7,i,1.14,0.2,2.1
Cc1ccc(S(=O)(=O)Nc2ccccc2-c2ccccc2)cc1,61.7*,i,-0.255,21.7,36.1*
SMILES,b-catenin transl,HSV replic up,Dynein cargo inh,Lmaj promast,MT stabilizer
COc1ccc(C(C[N+](=O)[O-])c2c(-c3ccccc3)cc3ccccn23)cc1 (stereo unspecified),-1.6,.,2.13,100.4*,28.8*
COc1ccccc1NS(=O)(=O)c1cccc(NC(=O)Nc2ccc(Cl)cc2)c1,-4.4,i,0.451,97.2*,3.3
Cc1ccc(/C=N/NC(=O)C(=O)N/N=C/c2ccc(C)o2)o1,-0.3,i,3.03,16.3,1.7
O=C1OC(/C=C/c2ccccc2)=NC/1=C\c1cccnc1,3.6,i,-0.372,-3.7,2.4
COC(=O)c1ccc(Cl)c(NS(=O)(=O)c2ccc3c(c2)OCCO3)c1,.,i,-0.0792,79.6*,39.3*
CCOC(=O)CSc1nc(C)nc2c1sc1nc(C)c(C(C)=O)c(-c3ccc(OC)cc3)c12,0.3,i,-0.368,85.1*,2.0
C[n+]1ccccc1N1CCN(c2ccccc2Cl)CC1,-0.1,i,-0.779,48.4,1.9
